Source: PubChem BioAssay
UPR XBP1 act = activators of adaptive arm of unfolded protein response (XBP1) | CHO-XBP1 luciferase reporter, IRE1-XBP1 UPR activation, luminescence; percent of tunicamycin response, DMSO as zero | activation, % at 20 µM | 0.33% of 330,000 active | AID 463104;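 active = versus positive control, 20 µM dose yields 30% or more activation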
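Material: CHO cell line with stable XBP1 luciferase reporter; schedule: 16-18 h cell attachment at 37 °C, then 6 h compound exposure; signal: glow luminescence from Steady-Glo reagent; medium: serum-containing F12 medium, 10% FBS; benchmarks: tunicamycin 10 µg/mL and vehicle-only wells; read-out: percent activation relative to tunicamycin reference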
Apaf-1 inh = human Apaf-1 inhibition | O14727 | reconstituted apoptosome caspase-3 activity, DEVD-Rh110 fluorescence | inhibition, % at 20 µM | 0.71% of 330,000 active | AID 489030; active = inhibition of at least 40% at 20 µM
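detection = Rh110 fluorescence intensity | test system = biochemical Apaf-1 apoptosome reconstitution | also added = cytochrome c and DEVD-Rh110 substrate | schedule = 30 min plus 50 min, RT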
CHOP UPR activ = activators of apoptotic arm of unfolded protein response (CHOP); 0.34% of 330,000 active; activation, % at 10 µM; CHO-CHOP luciferase reporter, UPR activation, luminescence; percent of tunicamycin response over DMSO baseline;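 active = at 10 µM dose, activation of 40% or more, normalized to positive control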
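Test system: CHO-CHOP cells, stable luciferase reporter of PERK-eIF2a-CHOP signalling | Quantity: 500 CHO-CHOP cells per well | Buffer or medium: F12 plus 10% serum | Compound dosing: 10 µM single point, 0.5% DMSO | Schedule: 6 h compound treatment, 37 °C | Signal: Luciferase luminescence | Control set: Tunicamycin high control, DMSO low control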
UBC13 inh = blocks human UBC13 polyubiquitin chain formation. 0.47% of 330,000 active. inhibition, % at 20 µM. P61088. AID 485273. TR-FRET; in the data active = inhibition above about 45%, passing the limit was not always enough; inconclusive = no clear call, values can overlap the other calls
Mdm2 MdmX PPI = disrupts the human Mdm2-MdmX interaction. SaOS-2 split-luciferase Mdm2/MdmX complementation, luminescence. 3% of 330,000 active. inhibition, % at 8 µM. O15151+Q00987. AID 485346;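 active = inhibition of at least 50% at 8 µM in the primary screen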
Target sequence (O15151 whole entry, looked up): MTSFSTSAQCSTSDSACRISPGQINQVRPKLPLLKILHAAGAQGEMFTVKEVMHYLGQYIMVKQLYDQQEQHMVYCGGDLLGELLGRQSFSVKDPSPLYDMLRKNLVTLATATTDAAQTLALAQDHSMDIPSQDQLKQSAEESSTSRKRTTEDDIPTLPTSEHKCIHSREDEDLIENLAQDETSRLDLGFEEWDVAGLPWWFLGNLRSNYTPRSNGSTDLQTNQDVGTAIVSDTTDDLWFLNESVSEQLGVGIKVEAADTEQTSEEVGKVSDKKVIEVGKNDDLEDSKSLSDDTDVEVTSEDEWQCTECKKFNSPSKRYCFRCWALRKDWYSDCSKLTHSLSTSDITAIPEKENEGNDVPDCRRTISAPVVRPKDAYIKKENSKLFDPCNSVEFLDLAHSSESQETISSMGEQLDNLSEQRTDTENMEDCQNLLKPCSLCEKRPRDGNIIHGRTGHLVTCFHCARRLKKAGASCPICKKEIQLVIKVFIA
Target sequence (Q00987 whole entry, looked up): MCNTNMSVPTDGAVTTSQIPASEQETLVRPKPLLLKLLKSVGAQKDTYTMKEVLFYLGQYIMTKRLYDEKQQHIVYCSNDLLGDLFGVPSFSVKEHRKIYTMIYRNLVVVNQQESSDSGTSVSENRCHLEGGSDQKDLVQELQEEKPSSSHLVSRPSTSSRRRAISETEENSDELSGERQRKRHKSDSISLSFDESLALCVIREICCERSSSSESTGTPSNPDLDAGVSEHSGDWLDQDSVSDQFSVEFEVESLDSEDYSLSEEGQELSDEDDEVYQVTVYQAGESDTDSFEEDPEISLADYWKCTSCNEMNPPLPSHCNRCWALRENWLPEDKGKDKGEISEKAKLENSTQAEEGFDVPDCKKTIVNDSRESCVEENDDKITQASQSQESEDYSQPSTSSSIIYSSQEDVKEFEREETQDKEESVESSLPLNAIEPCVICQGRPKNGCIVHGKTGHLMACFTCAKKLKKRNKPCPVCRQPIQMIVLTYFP
UPR CHOP confirm = apoptotic UPR (CHOP) activation, confirmed. 64% of 1,000 active. AID 463112. activation, % at 10 µM. shares compounds with CHOP UPR activ. CHO-CHOP cells, CHOP-luciferase reporter luminescence; percent of tunicamycin response, DMSO as zero; in the data active = activation above about 33%
UPR XBP1 confirm = adaptive UPR (XBP1) activation, confirmed; CHO-XBP1 IRE1-XBP1 luciferase reporter, luminescence; 63% of 1,000 active; activation, % at 20 µM; shares compounds with UPR XBP1 act;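 active = reporter signal at least 30% of the positive control's activation in two or more of four replicate wells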
Mdm2 MdmX conf = human Mdm2/MdmX binding inhibition, confirmed; luminescent assay; 55% of 10,000 active; shares compounds with Mdm2 MdmX PPI; inhibition, % at 8 µM; in the data active = inhibition above about 40%
FLuc counter = full-length luciferase inhibition in Mdm2/MdmX counter-screen. inhibition, % at 8 µM. shares compounds with Mdm2 MdmX PPI. 77% of 6,200 active. AID 504607. SaOS-2 full-length luciferase counterscreen, luminescence;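 active = mean inhibition at 8 µM reaching about 37%, which flags the compound as non-specific, limit read from the data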;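 also: p53-null SaOS-2 cells with luciferase driven by a doxycycline-inducible promoter; compound on cells about two nights before reading with doxycycline added after day one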
A number is an active result. An excerpt weighted towards active compounds, which were near 4.1% of everything screened.

Results for O=C(CN(c1cccc(C(F)(F)F)c1)S(=O)(=O)c1ccc(Cl)c([N+](=O)[O-])c1)NCc1ccc(F)cc1 ?
UPR XBP1 act: inactive; Apaf-1 inh: inactive; CHOP UPR activ: 53.4; UBC13 inh: inactive; Mdm2 MdmX PPI: 100.5; UPR CHOP confirm: 49.5; Mdm2 MdmX conf: inactive; FLuc counter: 95.0

How did COc1cc(/C=C2\SC(=S)N(CCC(=O)Nc3ccccc3)C2=O)cc(OC)c1OC do in these assays?
UPR XBP1 act: inactive; Apaf-1 inh: inactive; CHOP UPR activ: inactive; UBC13 inh: inactive; Mdm2 MdmX PPI: inactive

How did Cc1nn(-c2ccccc2)c(C)c1/C=N/NC(=O)CSc1nc2ccccc2c(=O)n1-c1ccc(Br)cc1 do in these assays?
UPR XBP1 act: 69; Apaf-1 inh: inactive; CHOP UPR activ: 252; UBC13 inh: inactive; Mdm2 MdmX PPI: 74; UPR CHOP confirm: 60; UPR XBP1 confirm: 111; Mdm2 MdmX conf: 65; FLuc counter: 74

Results for CCn1c(=S)sc2c(=O)n(CC(=O)Nc3ccccc3)c(C)nc21 ?
UPR XBP1 act: inactive; Apaf-1 inh: inactive; CHOP UPR activ: inactive; UBC13 inh: inactive; Mdm2 MdmX PPI: inactive

How did CCn1c(-c2ccccc2)c(C(=O)CCl)c2ccccc21 do in these assays?
UPR XBP1 act: inactive; Apaf-1 inh: inactive; CHOP UPR activ: 77; UBC13 inh: inactive; Mdm2 MdmX PPI: 98; UPR CHOP confirm: 110; Mdm2 MdmX conf: inactive

What do the screens show for `Cc1ccc(-c2nc(NC(=O)c3nn(C)cc3[N+](=O)[O-])sc2C)cc1C`?
UPR XBP1 act: inactive; Apaf-1 inh: inactive; CHOP UPR activ: 65.2; UBC13 inh: inactive; Mdm2 MdmX PPI: 80.8; UPR CHOP confirm: 67.9; Mdm2 MdmX conf: 100.2; FLuc counter: 51.5

What do the screens show for `CCc1ccc(CNC(=O)CCCC(=O)n2nc(C)c3ccccc32)cc1`?
UPR XBP1 act: inactive; Apaf-1 inh: inactive; CHOP UPR activ: inactive; UBC13 inh: inactive; Mdm2 MdmX PPI: inactive

What do the screens show for `CCc1nc(N=Nc2c(O)[nH]c3ccccc23)c2c3c(sc2n1)CCC3`?
UPR XBP1 act: 34.9; Apaf-1 inh: inactive; CHOP UPR activ: 94.4; UBC13 inh: inactive; Mdm2 MdmX PPI: 87.5; UPR CHOP confirm: 75.9; UPR XBP1 confirm: 167.8; Mdm2 MdmX conf: inactive

Results for COc1nc(NCCc2ccc(OC)c(OC)c2)nc(OC)n1 ?
UPR XBP1 act: inactive; Apaf-1 inh: inactive; CHOP UPR activ: inactive; UBC13 inh: inactive; Mdm2 MdmX PPI: inactive

How did CCOC(=O)N1CCN(Cc2ccc(O)c3ncccc23)CC1 do in these assays?
UPR XBP1 act: inactive; Apaf-1 inh: inactive; CHOP UPR activ: 62; UBC13 inh: inactive; Mdm2 MdmX PPI: 50; UPR CHOP confirm: 78; Mdm2 MdmX conf: inactive

What do the screens show for `COc1cc(/C=C(/C(=O)c2cccs2)c2nc3ccccc3[nH]2)cc(OC)c1O`?
UPR XBP1 act: inactive; Apaf-1 inh: inactive; CHOP UPR activ: 126.4; UBC13 inh: inactive; Mdm2 MdmX PPI: 91.4; UPR CHOP confirm: 161.3; Mdm2 MdmX conf: 90.5; FLuc counter: 61.6

What do the screens show for `Cc1cc(C2=NNC(=NC3CCCCC3)SC2)c(C)n1-c1c(C)n(C)n(-c2ccccc2)c1=O`?
UPR XBP1 act: inactive; Apaf-1 inh: inactive; CHOP UPR activ: inactive; UBC13 inh: inactive; Mdm2 MdmX PPI: inactive

Results for O=C(NCc1cccnc1)/C(=C/c1ccc(-c2ccc(Cl)cc2)o1)S(=O)(=O)c1ccccc1 ?
UPR XBP1 act: inactive; Apaf-1 inh: inactive; CHOP UPR activ: 136.2; UBC13 inh: inactive; Mdm2 MdmX PPI: 81.7; UPR CHOP confirm: 90.8; Mdm2 MdmX conf: 100.2; FLuc counter: 51.7

How did COC(=O)c1cc(S(=O)(=O)N2CCCC2=O)c(Cl)cc1Cl do in these assays?
UPR XBP1 act: inactive; Apaf-1 inh: inactive; CHOP UPR activ: inactive; UBC13 inh: inactive; Mdm2 MdmX PPI: inactive

How did Cc1ccc2oc(Nc3nc(-c4ccccc4)cc(=O)[nH]3)nc2c1 do in these assays?
UPR XBP1 act: inactive; Apaf-1 inh: inactive; CHOP UPR activ: 364; UBC13 inh: inactive; Mdm2 MdmX PPI: 97; UPR CHOP confirm: 423; Mdm2 MdmX conf: inactive

What do the screens show for `Cc1cc(C(=O)Cn2ncc(Cl)c(Cl)c2=O)c(C)n1CC(F)(F)F`?
UPR XBP1 act: inactive; Apaf-1 inh: inactive; CHOP UPR activ: 96.0; UBC13 inh: inactive; Mdm2 MdmX PPI: 98.3; UPR CHOP confirm: 62.0; Mdm2 MdmX conf: 67.5; FLuc counter: inactive

What do the screens show for `COc1ccccc1-c1nnc(Nc2nc3c(OC)cccc3s2)o1`?
UPR XBP1 act: inactive; Apaf-1 inh: inactive; CHOP UPR activ: 71; UBC13 inh: inactive; Mdm2 MdmX PPI: 59; UPR CHOP confirm: 110; Mdm2 MdmX conf: 68; FLuc counter: 72

What do the screens show for `CC1(C)Oc2ccc(C(=O)N/N=C/c3ccc(O)cc3)cc2NC1=O`?
UPR XBP1 act: inactive; Apaf-1 inh: inactive; CHOP UPR activ: inactive; UBC13 inh: inactive; Mdm2 MdmX PPI: inactive

What do the screens show for `Cc1coc2c1C(=O)C(=O)c1c-2ccc2c(C)cccc12`?
UPR XBP1 act: inactive; Apaf-1 inh: 96; CHOP UPR activ: 62; UBC13 inh: inactive; Mdm2 MdmX PPI: 65; UPR CHOP confirm: 37; Mdm2 MdmX conf: inactive

Results for CCOC(=O)c1cnc(-n2nc(C)cc2C)nc1NC1CCCC1 ?
UPR XBP1 act: inactive; Apaf-1 inh: inactive; CHOP UPR activ: 64.3; UBC13 inh: inactive; Mdm2 MdmX PPI: 76.2; UPR CHOP confirm: inactive; Mdm2 MdmX conf: 41.8; FLuc counter: 43.2

What do the screens show for `CC(O)(c1ccccc1)C(c1ccccc1)C1CCCCN1` (stereo unspecified)?
UPR XBP1 act: inactive; Apaf-1 inh: inactive; CHOP UPR activ: inactive; UBC13 inh: inactive; Mdm2 MdmX PPI: inactive

Results for COc1cccc(-c2cc(C(=O)NCC3CCCO3)c3cc(Br)cc(C)c3n2)c1 (stereo unspecified) ?
UPR XBP1 act: inactive; Apaf-1 inh: inactive; CHOP UPR activ: inactive; UBC13 inh: inactive; Mdm2 MdmX PPI: inactive
